Experiment [1] relates to Human immunodeficiency virus 1. The experiment in a line: Selectivity index is the ratio of CC50 to IC50. It is filed as functional.
Experiment [2] relates to CEM-SS. The experiment in a line: Tested for cytotoxic concentration on HIV-I Lai wild type in CEM-SS cell line. The following applies: Homo sapiens. It is filed as functional. In a few lines:
(§1)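 CEM-SS cells, uninfected, cultured 5 days with compound. Compounds were taken from a DMSO solution at 10^-2 M (10^-3 M or lower if insoluble), diluted 1:100 in medium, then serially diluted in medium.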

The subject of experiment [3] is CEM-SS. The experiment in a line: Tested for inhibitory concentration on HIV-I Lai wild type in CEM-SS cell line. It is filed as functional, cell-based. Particulars: Homo sapiens. In a few lines: (§2)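 CEM-SS lymphocytic cells infected with 100 TCID50 of HIV-1 LAI, or of the nevirapine-resistant N119 strain carrying an RT codon 181 mutation. Virus adsorbed 30 min, unbound virus removed by two washes, then cells cultured 5 days with serial compound dilutions. Read-out: RT activity of particles released into the supernatant. IC50 from a computer median effect plot of dose-effect data.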

The subject of experiment [4] is MT4. As to the kind of experiment: Cytotoxicity against MT-4 cells infected with HIV-1 IIIB strain. It is filed as functional. Particulars: Homo sapiens.
Experiment [5] can be described thus: Inhibitory concentration against HIV-2 D 194. It is filed as functional. In a few lines:
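Cell-based antiviral assay against this HIV-2 isolate. Compounds were dissolved in DMSO as 10^-2 M stocks, or 10^-3 M or lower when insoluble, diluted 1% in culture medium, then serially diluted in medium. Virus production was read as reverse transcriptase activity of particles released into the culture supernatant. IC50 was taken from a median-effect plot of the dose-effect data.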

Experiment [6] concerns Human immunodeficiency virus 1. The experiment in a line: Inhibitory concentration against HIV-1 Bal/Mono. The experiment is classed as functional, organism-based. In a few lines: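 Macrophage-tropic HIV-1 Bal in monocyte-derived macrophages kept serum-free in AIM V medium with 100 U/mL GM-CSF. Virus output measured as supernatant particle-associated RT activity.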
A short description of experiment [7]: Cytotoxicity against PBMC cells infected with HIV-2 D 194. It is filed as functional. The following applies: Human immunodeficiency virus 2, PBMC.
In experiment [8] the test system is Human immunodeficiency virus 1. The experiment in a line: Tested for cytotoxic concentration on HIV-I nevirapine resistant strain. The experiment is classed as functional. A digest of the protocol:
as §1

In experiment [9] the test system is Human immunodeficiency virus 1. The experiment in a line: Inhibitory concentration against HIV-1 AZTres. The experiment is classed as functional, organism-based. A digest of the protocol: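 AZT-resistant HIV-1 isolate A018 G910-6 tested in cell culture; virus production measured as RT activity of particles released into the culture supernatant.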
Experiment [10] has as its system MT4. The experiment in a line: Cytotoxicity against MT-4 cells infected with HIV-1 AZTres. The experiment is classed as functional. The following applies: Homo sapiens.
The subject of experiment [11] is Human immunodeficiency virus 1. The experiment in a line: Selectivity index is the ratio of CC50 to IC50 against HIV-1 nevirapine resistant strain. The experiment is classed as functional.
Experiment [12] concerns Human immunodeficiency virus 1. As to the kind of experiment: Inhibitory concentration against HIV-1 IIIB strain. The experiment is classed as functional, organism-based. In a few lines: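 MT4 cells infected with HIV-1 IIIB; antiviral effect read as protection from virus-induced cytopathogenicity by MTT. Compounds taken from DMSO stock, diluted in culture medium.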
Experiment [13] relates to Human immunodeficiency virus 1. As to the kind of experiment: Tested for inhibitory concentration on HIV-I nevirapine resistant strain. The experiment is classed as functional, organism-based. A digest of the protocol: as §2
The nature of experiment [14]: Cytotoxicity against Macrophages infected with HIV-1 Bal/Mono. Particulars: Human immunodeficiency virus 1. The experiment is classed as functional.
Experiment [15] in a line: Cytotoxicity against PBMC cells infected with HIV-1 IIIB strain. The experiment is classed as functional. Particulars: Human immunodeficiency virus 1, PBMC.
Experiment [16] deals with Human immunodeficiency virus type 1 reverse transcriptase (Human immunodeficiency virus 1, UniProt Q72547). The experiment in a line: Tested for inhibitory concentration on HIV-1 Reverse transcriptase in the presence of poly(c)-oligo-(dG). A digest of the protocol: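 Recombinant HIV-1 RT purified from yeast, 20-50 nM. Reaction at 37 °C for 10 min in 50 mM Tris-HCl pH 8.0, 5 mM MgCl2, 4 mM DTT, 80 mM KCl, BSA, 0.48 A260 units/mL poly(C)-oligo(dG) (5:1), 2 µM dGTP plus [3H]dGTP. Stopped with cold 10% TCA plus 0.1 M pyrophosphate; precipitates filtered, scintillation counted. Compounds dissolved in DMSO.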

“And” between values parts separate entries of the source, which are not always exact repeats. Equal values may be shown once. Some results are limits rather than exact numbers.

A word on the CC50: it is the concentration giving 50% cytotoxicity. The low end stands for greater toxicity to the cells, the high end for lower toxicity to the cells. By IC50 is commonly meant the point on the concentration scale where inhibition reaches its midpoint. As to `CCOCn1c(Cc2cc(C)cc(C)c2)c(CC)c(=O)[nH]c1=O`, in experiment [1], the SI is 130000. Besides, in the experiment on CEM-SS [2], the CC50 is 207 µM. The IC50 in the experiment on CEM-SS [3] worked out at 0.0016 µM.

As for `CCc1c(C)nc(OC)c(NC(=O)C(C)(C)C)c1C(OC(C)=O)c1cc(C)cc(C)c1` (stereo unspecified), the SI in experiment [1] is greater than 1. This molecule also yielded a CC50 with CEM-SS [2] greater than 10 µM. In the experiment with CEM-SS [3], this molecule registered an IC50 of 10 µM.

The molecule `CCc1c(C)nc(OC)c(NC(=O)C(C)(C)C)c1Cc1cc(C)cc(C)c1` displayed a CC50 with CEM-SS [2] greater than 100 µM. In the experiment with CEM-SS [3], this molecule displayed an IC50 greater than 100 µM.

The molecule `CCc1c(C)nc(OC)c(NC(=O)C(C)(C)C)c1C(O)c1cc(C)cc(C)c1` (stereo unspecified) came in with a CC50 in the experiment on CEM-SS [2] greater than 1 µM. The molecule further registered an IC50 in the experiment on CEM-SS [3] greater than 1 µM.

Turning to `CCc1c(C)nc(O)c(N)c1C(O)c1cc(C)cc(C)c1` (stereo unspecified), the CC50 in the experiment with MT4 [4] was 10 µM; in [7], greater than 10 µM; in experiment [8], greater than 10 µM; with MT4 [10], greater than 10 µM; in the experiment with CEM-SS [2], greater than 10 µM; in experiment [14] it was greater than 10 µM. The molecule further returned a CC50 in experiment [15] greater than 10 µM. The IC50 is greater than 10 µM in experiment [5]; 0.18 µM in experiment [6]; 0.42 µM in experiment [9]; 3.4 µM and 0.69 µM in [12]; 4.5 µM in experiment [13]; 1 µM in the experiment with CEM-SS [3]. Besides, the results for the SI in experiment [1] and in experiment [11] were greater than 10 and greater than 2, respectively.

As to `CCc1c(C)nc(OC)c(NC(=O)C(C)(C)C)c1C(C)(O)c1cc(C)cc(C)c1` (stereo unspecified), in the experiment on CEM-SS [2], the CC50 was greater than 10 µM. Further, in the experiment with CEM-SS [3], the IC50 was greater than 10 µM.

Consider `CCc1c(C)nc(O)c(NC(C)=O)c1Sc1cc(C)cc(C)c1`, for which, in [1], the SI turned out to be 1600. This molecule registered an IC50 in the experiment on CEM-SS [3] of 0.05 µM.

For the molecule `CCOCn1c(Cc2cc(C)cc(C)c2)c(C(C)C)c(=O)[nH]c1=O`, the SI in [1] is 72000. In the experiment on CEM-SS [2], this molecule came in with a CC50 of 43 µM. In the experiment with CEM-SS [3], this molecule had an IC50 of 0.0006 µM.

Regarding `CCc1c(C)[nH]c(=O)c(NC(C)=O)c1Cc1cc(C)cc(C)c1`, the CC50 (with MT4 [4]; in experiment [7]; in [8]; with MT4 [10]; in the experiment on CEM-SS [2]; in experiment [14]) was greater than 10 µM in each case. Further, in [15], the CC50 was greater than 10 µM. For the same molecule, the half-maximal inhibitory concentration (IC50) in [5] was greater than 10 µM; in experiment [6], 0.2 µM; in experiment [9], 0.44 µM; in [13] it was greater than 10 µM; in the experiment with CEM-SS [3], 0.1 µM. Also, in experiment [1], the SI is on record as greater than 100.

As to `CCc1c(C)nc(OC)c(NC(C)=O)c1C(C)(OC(C)=O)c1cc(C)cc(C)c1` (stereo unspecified), the SI in experiment [1] is on record as greater than 4. This molecule registered a CC50 in the experiment with CEM-SS [2] greater than 10 µM. The IC50 with CEM-SS [3] was 2.5 µM.

On to `Cc1cn([C@H]2C[C@H](N=[N+]=[N-])[C@@H](CO)O2)c(=O)[nH]c1=O` [ZIDOVUDINE], for which, in experiment [1], the SI is reported as greater than 33333. The IC50 in the experiment with CEM-SS [3] is 0.003 µM.

`CCc1c(C)nc(OC)c(NC(=O)C(C)(C)C)c1Cc1ccccc1` returned a CC50 with CEM-SS [2] greater than 1 µM. The same molecule gave a 50% inhibitory concentration (IC50) with CEM-SS [3] greater than 1 µM.

As for `CCOC(=O)Nc1c(O)ncc(C)c1Sc1cc(C)cc(C)c1`, the SI in experiment [1] is reported as greater than 13. Besides, in the experiment on CEM-SS [3], it took 7.5 µM to reach half-maximal inhibition (IC50).

Take `CCc1c(C)nc(O)c(NCc2cc(C)c(C)cc2OC)c1Cc1cc(C)cc(C)c1`: in the experiment with CEM-SS [2], the CC50 was greater than 1 µM. Also, it took 1 µM to reach half-maximal inhibition in the experiment on CEM-SS [3] (IC50).

As to `CCc1c(C)[nH]c(=O)c(NC=O)c1Cc1cc(C)cc(C)c1`, the CC50 (in the experiment on MT4 [4]; in experiment [7]; in [8]; with MT4 [10]; in the experiment on CEM-SS [2]; in experiment [14]) was greater than 10 µM throughout. Besides, in experiment [15], the CC50 is greater than 10 µM. Further, the IC50 is 0.2 µM in experiment [16]; greater than 10 µM in experiment [5]; 0.021 µM in experiment [6]; 0.071 µM in [9]; 2.9 µM in [13]; 0.003 µM in the experiment with CEM-SS [3]. The SI in [1] is given as greater than 3333; in experiment [11], greater than 3.

The molecule `CCc1c(C)nc(OC)c2c1C(c1cc(C)cc(C)c1)OC(C(C)(C)C)=N2` (stereo unspecified) had a CC50 with CEM-SS [2] greater than 10 µM. In the experiment with CEM-SS [3], this molecule showed an IC50 greater than 10 µM.

On to `CCc1cc(N)c(O)nc1C`, for which, in [1], the SI is listed as greater than 3. Also, the CC50 in the experiment with CEM-SS [2] is greater than 100 µM. Moreover, the concentration for half-maximal inhibition (IC50) with CEM-SS [3] came out at 30 µM.

Values taken from ChEMBL document CHEMBL1133473, “Synthesis and antiviral activity of 4-benzyl pyridinone derivatives as potent and selective non-nucleoside human immunodeficiency virus type 1 reverse transcriptase inhibitors” (J Med Chem, 2000).
